From ChEMBL document CHEMBL4613265, “Novel Human Neutral Sphingomyelinase 2 Inhibitors as Potential Therapeutics for Alzheimer's Disease” (J Med Chem, 2020)

Key:
[1] = Stability in mouse liver microsomes assessed as parent compound remaining at 1 uM measured after 60 mins in absence of NADPH by LC-MS/MS analysis; type: ADME, Microsome; settings: for remaining at 1 h, 1 µM: liver microsomes, read-out: Stability
In short: (§1)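 Cofactor-free control for cofactor-independent degradation. Mouse or human liver microsomes at 0.2 mg/mL, 1 μM compound (final), 100 mM potassium phosphate at pH 7.4, no NADPH regenerating system. Adding microsomes started the reaction; run in triplicate. Sampled at 60 min and quenched with three volumes of ice-cold acetonitrile spiked with internal standard.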

[2] = Stability in mouse liver microsomes assessed as CYP450-mediated metabolism by measuring parent compound remaining at 1 uM measured after 60 mins in presence of NADPH generating system by LC-MS/MS analysis; type: ADME; settings: 1 h
In short: (§2)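 Liver microsomes from mouse or human, 0.2 mg/mL, with 1 μM compound (final) in 100 mM potassium phosphate at pH 7.4. Adding microsomes started the reaction; triplicates. After 60 min, quenched with 3 volumes of ice-cold acetonitrile containing internal standard.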

[3] = test system: Cytochrome P450; assay: Stability in human liver microsomes assessed as CYP450-mediated metabolism by measuring parent compound remaining at 1 uM measured after 60 mins in presence of NADPH generating system by LC-MS/MS analysis; type: ADME; settings: 1 h; in short: as §2
[4] = Stability in human liver microsomes assessed as parent compound remaining at 1 uM measured after 60 mins in absence of NADPH by LC-MS/MS analysis; type: ADME, Microsome; settings: for remaining at 1 h, 1 µM: liver microsomes, read-out: Stability; in short: as §1

CSc1ccc(-c2c(C)nc3c(N4CC[C@@H](NC(C)=O)C4)cc(C)nn23)cc1
remaining at 1 h, 1 µM [1]: > 95% | Parent compound remaining [2]: 32% | Stability [3]: 84% | remaining at 1 h, 1 µM [4]: > 95%

CC(=O)N[C@@H]1CCN(c2cc(C)nn3c(-c4ccccc4)c(C)nc23)C1
remaining at 1 h, 1 µM [1]: > 95% | remaining at 1 h, 1 µM [4]: > 95%

COc1ccc(-c2c(C)nc3c(N4CCCC4)cc(C)nn23)cc1OC
remaining at 1 h, 1 µM [1]: > 95% | Parent compound remaining [2]: 1% | Stability [3]: 58% | remaining at 1 h, 1 µM [4]: > 95%

COc1ccc(-c2c(C)nc3c(N4CC[C@H](O)C4)cc(C)nn23)cc1OC
remaining at 1 h, 1 µM [1]: > 95% | remaining at 1 h, 1 µM [4]: > 95%

CC(=O)N[C@@H]1CCN(c2cc(C)nn3c(-c4ccc(C(F)(F)F)cc4)c(C)nc23)C1
remaining at 1 h, 1 µM [1]: > 95% | remaining at 1 h, 1 µM [4]: > 95%

CC(=O)N[C@@H]1CCN(c2cc(C)nn3c(-c4ccc(OC(F)(F)F)cc4)c(C)nc23)C1
remaining at 1 h, 1 µM [1]: > 95% | Parent compound remaining [2]: 72% | Stability [3]: 114% | remaining at 1 h, 1 µM [4]: > 95%

COc1ccc(-c2c(C)nc3c(N4CCN(C(=O)OC(C)(C)C)CC4)cc(C)nn23)cc1OC
remaining at 1 h, 1 µM [1]: > 95% | remaining at 1 h, 1 µM [4]: > 95%

CC(=O)N[C@@H]1CCN(c2cc(C)nn3c(-c4cccc(N5CCOCC5)c4)c(C)nc23)C1
remaining at 1 h, 1 µM [1]: > 95% | remaining at 1 h, 1 µM [4]: > 95%

COc1ccc(-c2c(C)nc3c(N4CC[C@@H](NC(=O)[C@@H](OC)c5ccccc5)C4)cc(C)nn23)cc1OC
remaining at 1 h, 1 µM [1]: > 95% | remaining at 1 h, 1 µM [4]: > 95%

COc1ccc(-c2c(C)nc3c(N4CC[C@@H](NC(=O)OC5CCCCC5)C4)cc(C)nn23)cc1OC
remaining at 1 h, 1 µM [1]: > 95% | remaining at 1 h, 1 µM [4]: > 95%

COc1ccc(-c2c(C)nc3c(N4CC[C@@H](NC(=O)COc5ccccc5)C4)cc(C)nn23)cc1OC
remaining at 1 h, 1 µM [1]: > 95% | remaining at 1 h, 1 µM [4]: > 95%

COc1ccc(-c2c(C)nc3c(N4CC=CC4)cc(C)nn23)cc1OC
remaining at 1 h, 1 µM [1]: > 95% | remaining at 1 h, 1 µM [4]: > 95%

CC(=O)N[C@@H]1CCN(c2cc(C)nn3c(-c4nccs4)c(C)nc23)C1
remaining at 1 h, 1 µM [1]: > 95% | remaining at 1 h, 1 µM [4]: > 95%

COc1ccc(-c2c(C)nc3c(N4CC[C@@H](NC(C)=O)C4)cc(C)nn23)cn1
remaining at 1 h, 1 µM [1]: > 95% | remaining at 1 h, 1 µM [4]: > 95%

COc1ccc(-c2c(C)nc3c(N4CC[C@@H](NS(=O)(=O)c5ccc(C(F)(F)F)cc5)C4)cc(C)nn23)cc1OC
remaining at 1 h, 1 µM [1]: > 95% | Parent compound remaining [2]: 15% | Stability [3]: 61% | remaining at 1 h, 1 µM [4]: > 95%

COc1ccc(-c2c(C)nc3c(N4CC[C@@H](NS(=O)(=O)c5ccc(NC(C)=O)cc5)C4)cc(C)nn23)cc1OC
remaining at 1 h, 1 µM [1]: > 95% | remaining at 1 h, 1 µM [4]: > 95%

COc1ccc(-c2c(C)nc3c(N4CC[C@@H](N5CCOCC5)C4)cc(C)nn23)cc1OC
remaining at 1 h, 1 µM [1]: > 95% | remaining at 1 h, 1 µM [4]: > 95%

COc1ccc(-c2c(C)nc3c(N4CC[C@@H](n5cc(-c6ccccc6)nn5)C4)cc(C)nn23)cc1OC
Stability ([1]; microsomes, 1 h, 1 µM): Unstable | Stability ([4]; microsomes, 1 h, 1 µM): Unstable

COc1ccc(-c2c(C)nc3c(N4CC[C@@H](NC(=O)NC(C)C)C4)cc(C)nn23)cc1OC
remaining at 1 h, 1 µM [1]: > 95% | remaining at 1 h, 1 µM [4]: > 95%

COc1ccc(-c2c(C)nc3c(N4CCOCC4)cc(C)nn23)cc1OC
remaining at 1 h, 1 µM [1]: > 95% | remaining at 1 h, 1 µM [4]: > 95%

COc1cc(-c2c(C)nc3c(N4CC[C@@H](NC(C)=O)C4)cc(C)nn23)cc(OC)c1OC
remaining at 1 h, 1 µM [1]: > 95% | remaining at 1 h, 1 µM [4]: > 95%

COc1ccc(-c2c(C)nc3c(N4CC[C@@H](NS(N)(=O)=O)C4)cc(C)nn23)cc1OC
remaining at 1 h, 1 µM [1]: > 95% | remaining at 1 h, 1 µM [4]: > 95%

COc1ccc(-c2c(C)nc3c(N4CC[C@@H](F)C4)cc(C)nn23)cc1OC
remaining at 1 h, 1 µM [1]: > 95% | remaining at 1 h, 1 µM [4]: > 95%

COc1ccc(-c2c(C)nc3c(N4CC[C@@H](NC(C)=O)C4)ccnn23)cc1OC
remaining at 1 h, 1 µM [1]: > 95% | remaining at 1 h, 1 µM [4]: > 95%

COc1ccc(-c2c(C)nc3c(N4CC[C@@H](NS(=O)(=O)c5ccc(C#N)cc5)C4)cc(C)nn23)cc1OC
remaining at 1 h, 1 µM [1]: > 95% | remaining at 1 h, 1 µM [4]: > 95%

COc1ccc(-c2c(C)nc3c(N4CC[C@@H](NS(=O)(=O)C(C)C)C4)cc(C)nn23)cc1OC
remaining at 1 h, 1 µM [1]: > 95% | remaining at 1 h, 1 µM [4]: > 95%

COc1ccc(-c2c(C)nc3c(N4CCN(C(=O)OC(C)(C)C)C4)cc(C)nn23)cc1OC
remaining at 1 h, 1 µM [1]: > 95% | remaining at 1 h, 1 µM [4]: > 95%

COc1ccc(-c2c(C)nc3c(N4CC[C@@H](NC(=O)Oc5ccc6ccccc6c5)C4)cc(C)nn23)cc1OC
remaining at 1 h, 1 µM [1]: > 95% | remaining at 1 h, 1 µM [4]: > 95%
